# Experimental data from ChEMBL document CHEMBL4602735, “Discovery of (1H-Pyrazolo[3,4-c]pyridin-5-yl)sulfonamide Analogues as Hepatitis B Virus Capsid Assembly Modulators by Conformation Constraint” (J Med Chem, 2020).
# Activity calls are given as the source filed them. No cut-off for these calls is given here.
# Experiments:
# Hepatitis B virus [1] = test: Antiviral activity against HBV infected in human HepAD38 cells assessed as reduction in viral DNA levels incubated for 6 days by PCR analysis; assay type: functional, organism-based; conditions: HePAD38, 144 h
# Hepatitis B virus [2] = test: Antiviral activity against HBV infected in human HepAD38 cells assessed as inhibition of intracellular total viral RNA accumulation at 2 uM for 4 days by qPCR or qRT-PCR relative to control; assay type: functional
# Procedure, shortened: (§1)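 HepAD38 or HepG2.2.15 cells were treated at 2 µM for 4 days, with medium replaced every 2 days. Intracellular and extracellular DNA and RNA were quantified by qPCR or qRT-PCR, and HBeAg and HBsAg by ELISA. Results were compared with DMSO vehicle as mean ± SD, using a two-tailed t-test.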
# Hepatitis B virus [3] = test: Inhibition of HBsAg secretion in HBV infected human HepG2.2.15 cells at 2 uM for 4 days by ELISA; assay type: functional, organism-based; conditions: HepG2 2.2.15; procedure, shortened: as §1
# Hepatitis B virus [4] = test: Antiviral activity against HBV infected in human HepAD38 cells assessed as inhibition of intracellular viral DNA accumulation at 2 uM for 4 days by qPCR or qRT-PCR relative to control; assay type: functional, organism-based; procedure, shortened: as §1
# Hepatitis B virus [5] = test: Inhibition of HBeAg secretion in HBV infected human HepG2.2.15 cells at 2 uM for 4 days by ELISA relative to control; assay type: functional, organism-based; conditions: HepG2 2.2.15; procedure, shortened: as §1
# Hepatitis B virus [6] = test: Antiviral activity against HBV infected in human HepAD38 cells assessed as inhibition of intracellular viral RNA accumulation at 2 uM for 4 days by qPCR or qRT-PCR relative to control; assay type: functional, organism-based; procedure, shortened: as §1
# Hepatitis B virus [7] = test: Antiviral activity against multidrug-resistant HBV infected in human HepG2.1403F cells assessed as reduction in viral replication incubated for 6 days by PCR analysis; assay type: functional, organism-based; conditions: 144 h
# Procedure, shortened: (§2)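 Wild-type HBV replication measured in HepAD38 and HepG2.2.15 cells, lamivudine/entecavir-resistant HBV in HepG2.A64 cells (rtL180M+rtT184L+rtM204V) and multidrug-resistant HBV in HepG2.1403F cells (rtL180M+rtM204V+rtS202G+rtN236T). Read-out is reduction of HBV DNA. EC50 is reported as mean ± SD.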
# Hepatitis B virus [8] = test: Antiviral activity against HBV infected in human HepG2.2.15 cells assessed as inhibition of intracellular viral DNA accumulation at 2 uM for 4 days by qPCR or qRT-PCR relative to control; assay type: functional, organism-based; conditions: HepG2 2.2.15; procedure, shortened: as §1
# Hepatitis B virus [9] = test: Antiviral activity against HBV infected in human HepG2.A64 cells containing reverse transcriptase L180M/T184L/M204V mutant assessed as reduction in viral replication incubated for 6 days by PCR analysis; assay type: functional, organism-based; conditions: HepG2.A64, 144 h; procedure, shortened: as §2
# Hepatitis B virus [10] = test: Antiviral activity against HBV infected in human HepG2.2.15 cells assessed as reduction in viral DNA levels incubated for 6 days by PCR analysis; assay type: functional, organism-based; conditions: HepG2 2.2.15, 144 h
# Hepatitis B virus [11] = test: Inhibition of HBsAg secretion in HBV infected human HepAD38 cells at 2 uM for 4 days by ELISA; assay type: functional, organism-based; procedure, shortened: as §1
# HepG2 2.2.15 = test: Inhibition of reverse transcriptase in HBV infected in human HepG2.2.15 cells assessed as induction of intracellular viral RNA accumulation at 2 uM for 4 days by qPCR or qRT-PCR relative to control; assay type: cell-based; conditions: Hepatitis B virus
# [12] = Cytotoxicity in human HepG2 cells assessed as induction of cell killing; assay type: cell-based
# [13] = Cytotoxicity in human HepAD38 cells assessed as induction of cell killing; assay type: cell-based
# Hepatitis B virus [14] = test: Antiviral activity against HBV infected in human HepG2.2.15 cells assessed as inhibition of intracellular viral RNA accumulation at 2 uM for 4 days by qPCR or qRT-PCR relative to control; assay type: functional, organism-based; conditions: HepG2 2.2.15; procedure, shortened: as §1
# [15] = Selectivity index, ratio of CC50 for cytotoxicity in human HepAD38 cells assessed as induction of cell killing to EC50 for antiviral activity against HBV infected in human HepAD38 cells assessed as reduction in viral DNA levels incubated for 6 days by PCR analysis; assay type: toxicity, cell-based; conditions: read-out: Ratio CC50/EC50
# [16] = Intrinsic clearance in mouse liver microsomes; assay type: ADME, Microsome; conditions: read-out: CLH
# [17] = Solubility in pH 6.8 phosphate buffer at 1 mg at 25 degC by HPLC analysis; assay type: physicochemical
# Procedure, shortened: (§3)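 Solubility determined in water or 0.067 M phosphate buffer at pH 5.8, 6.8 and 7.4. Values are reported in mg/mL; ND means below the detection limit.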
# [18] = Solubility in water at 1 mg at 25 degC by HPLC analysis; assay type: physicochemical; procedure, shortened: as §3
# [19] = Solubility in pH 5.8 phosphate buffer at 1 mg at 25 degC by HPLC analysis; assay type: physicochemical; procedure, shortened: as §3
# [20] = Stability in pH 6.8 buffer assessed as compound remaining level at 37 degC by HPLC analysis; assay type: physicochemical
# Procedure, shortened: (§4)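 Prodrug incubated in buffer (0.1 M HCl, pH 5.8, 6.8 or 7.4) at 37 °C; percent of compound remaining determined by HPLC; remaining percentage reported after 3 h, stability meaning no hydrolysis after 2 h.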
# [21] = Stability in pH 7.4 buffer assessed as compound remaining level at 37 degC by HPLC analysis; assay type: physicochemical; procedure, shortened: as §4
# [22] = Half life in mouse plasma by HPLC analysis; assay type: ADME, cell-free
# Procedure, shortened: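 Prodrug incubated in plasma at 37 °C, with percent remaining determined by HPLC to derive half-life.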
# Hepatitis B virus [23] = test: Antiviral activity against HBV infected in human HepAD38 cells; assay type: functional, organism-based
# [24] = Intrinsic clearance in human liver microsomes; assay type: ADME, Microsome; conditions: read-out: CLH
# [25] = Solubility in pH 7.4 phosphate buffer at 1 mg at 25 degC by HPLC analysis; assay type: physicochemical; procedure, shortened: as §3
SMILES,EC50 (Hepatitis B virus [1]) [nM],inhibition (Hepatitis B virus [3]),inhibition (Hepatitis B virus [4]),inhibition (Hepatitis B virus [6]),EC50 (Hepatitis B virus [7]) [nM],inhibition (Hepatitis B virus [8]),EC50 (Hepatitis B virus [9]) [nM],EC50 (Hepatitis B virus [10]) [nM],inhibition (Hepatitis B virus [11]),further results
CCOC(=O)C1=C(CN2CCOCC2)NC(c2nccs2)=NC1c1ccc(F)cc1Br (stereo unspecified),13,inactive,Active,Active,42,Active,6.3,6.6,inactive,inhibition (Hepatitis B virus [2]): Active; inhibition (Hepatitis B virus [5]): Active
Nc1ccn([C@@H]2CS[C@H](CO)O2)c(=O)n1 [LAMIVUDINE],70,,,,> 10000,,> 10000,3.8,,inhibition (HepG2 2.2.15): Active; CC50 [12]: > 100 µM
O=S(=O)(c1cc2c(Nc3ccc(F)c(C(F)F)c3)nn(C3CC3)c2cn1)N1CCC(O)CC1,71,inactive,Active,Active,13,Active,2.2,42,inactive,CC50 [13]: > 100 µM; inhibition (Hepatitis B virus [14]): Active; selectivity ratio at 144 h [15]: > 1410; microsomal CLint [16]: 6.9 µL/min/mg; CC50 [12]: > 100 µM
Cc1cc(Nc2nn(C3CC3)c3cnc(S(=O)(=O)N4CCC(OC(=O)CN(C)C)CC4)cc23)ccc1F.O=C(O)/C=C\C(=O)O,,,,,,,,,,solubility ([17]; BLD = below limit of detection): Bld; solubility [18]: 4200 µg/mL; solubility [19]: 7930 µg/mL
Cc1cc(Nc2nn(C3CC3)c3cnc(S(=O)(=O)N4CCC(OC(=O)[C@@H](N)C(C)C)CC4)cc23)ccc1F.O=C(O)C(F)(F)F,,,,,,,,,,Stability [20]: Unstable; Stability [21]: Stable; half-life [22]: 1080 min
COc1ccccc1/C(Br)=C(\NC(=O)c1ccc([N+](=O)[O-])cc1)C(=O)N1CCCCC1,,inactive,Active,Active,,Active,,,inactive,EC50 (Hepatitis B virus [23]): 130 nM
Cc1cc(Nc2nn(C3CC3)c3cnc(S(=O)(=O)N4CCOCC4)cc23)ccc1F,42,,,,,,,,,CC50 [13]: > 100 µM; microsomal CLint [24]: 38 µL/min/mg; microsomal CLint [16]: 53.5 µL/min/mg
CS(=O)(=O)O.CS(=O)(=O)O.Cc1cc(Nc2nn(C3CC3)c3cnc(S(=O)(=O)N4CCC(OC(=O)CN(C)C)CC4)cc23)ccc1F,,,,,,,,,,"solubility ([17]; phosphate buffer, read-out: solubility): 7690 µg/mL; solubility [25]: 230 µg/mL; solubility [18]: 7900 µg/mL; solubility [19]: 7080 µg/mL"
